Experimental findings from ChEMBL document CHEMBL4261552, “4-Hydroxy-N-[3,5-bis(trifluoromethyl)phenyl]-1,2,5-thiadiazole-3-carboxamide: a novel inhibitor of the canonical NF-κB cascade” (Medchemcomm, 2017) are described below.

In assay [1] the target is Mitogen-activated protein kinase kinase kinase 14 (Homo sapiens, UniProt Q99558). Briefly: Inhibition of human NIK at 100 uM using AKDVDQGSLCTSFVGTLQY as substrate after 60 mins in presence of ATP by ADP-Glo kinase assay relative to control.
Assay [2] deals with MDA-MB-231. Kind of assay: Inhibition of constitutively activated canonical NF-kB signaling pathway in human MDA-MB-231 cells assessed as residual activity at 10 uM after 24 hrs by luciferase reporter gene assay relative to control. It counts as cell-based. Summed up:
(§1)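 MDA-MB-231 cells (constitutive NF-κB) nucleofected with 3 µg of NF-κB-RE firefly luciferase plus TK-Renilla plasmids (10:1), then cultured 24 h. Compound added for a further 6 h or 24 h, without stimulus. Firefly/Renilla ratio expressed as % of DMSO-treated control; mean ± SD of three independent experiments.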

The subject of another assay is Jurkat. Kind of assay: Inhibition of TNFalpha-activated canonical NF-kB signaling pathway in human Jurkat cells assessed as residual activity at 1 uM after 6 hrs by luciferase reporter gene assay relative to control. It counts as cell-based. Summed up:
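Jurkat cells nucleofected with 3 µg of NF-κB-RE firefly luciferase and TK-Renilla plasmids (10:1), then cultured 24 h at 37 °C. Compound added for a further 6 h, with TNFα in the last 20 min. Firefly luminescence normalized to Renilla and expressed as % of DMSO+TNFα control; mean ± SD of three experiments.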

In assay [3] the target is T1, Inhibitor of nuclear factor kappa-B kinase subunit epsilon (Homo sapiens) (UniProt Q14164).
T1 sequence (whole entry): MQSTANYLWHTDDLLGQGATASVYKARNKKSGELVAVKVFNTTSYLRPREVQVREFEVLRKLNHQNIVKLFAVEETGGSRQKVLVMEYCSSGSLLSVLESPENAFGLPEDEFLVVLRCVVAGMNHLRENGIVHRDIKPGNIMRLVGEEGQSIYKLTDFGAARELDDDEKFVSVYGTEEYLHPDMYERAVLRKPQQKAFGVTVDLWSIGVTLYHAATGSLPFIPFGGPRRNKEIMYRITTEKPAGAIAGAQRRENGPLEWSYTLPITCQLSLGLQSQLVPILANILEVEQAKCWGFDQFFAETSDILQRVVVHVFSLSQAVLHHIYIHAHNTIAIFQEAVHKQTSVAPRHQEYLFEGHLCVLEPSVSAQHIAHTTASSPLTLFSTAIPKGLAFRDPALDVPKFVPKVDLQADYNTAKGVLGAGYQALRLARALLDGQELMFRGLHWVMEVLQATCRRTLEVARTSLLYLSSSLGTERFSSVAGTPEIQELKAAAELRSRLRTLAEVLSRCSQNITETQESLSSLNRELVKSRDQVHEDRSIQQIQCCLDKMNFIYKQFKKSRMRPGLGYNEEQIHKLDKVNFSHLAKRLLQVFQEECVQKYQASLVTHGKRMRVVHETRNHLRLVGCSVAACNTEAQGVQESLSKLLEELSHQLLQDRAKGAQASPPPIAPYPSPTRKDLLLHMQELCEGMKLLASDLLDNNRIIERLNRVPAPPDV
Kind of assay: Inhibition of human IKKepsilon at 100 uM using ERLLDDRHDSGLDSMKDEE as substrate after 60 mins in presence of ATP by ADP-Glo kinase assay relative to control.

In assay [4] the target is T2, Inhibitor of nuclear factor kappa-B kinase subunit beta (Homo sapiens, UniProt O14920).
T2 sequence (O14920 whole entry): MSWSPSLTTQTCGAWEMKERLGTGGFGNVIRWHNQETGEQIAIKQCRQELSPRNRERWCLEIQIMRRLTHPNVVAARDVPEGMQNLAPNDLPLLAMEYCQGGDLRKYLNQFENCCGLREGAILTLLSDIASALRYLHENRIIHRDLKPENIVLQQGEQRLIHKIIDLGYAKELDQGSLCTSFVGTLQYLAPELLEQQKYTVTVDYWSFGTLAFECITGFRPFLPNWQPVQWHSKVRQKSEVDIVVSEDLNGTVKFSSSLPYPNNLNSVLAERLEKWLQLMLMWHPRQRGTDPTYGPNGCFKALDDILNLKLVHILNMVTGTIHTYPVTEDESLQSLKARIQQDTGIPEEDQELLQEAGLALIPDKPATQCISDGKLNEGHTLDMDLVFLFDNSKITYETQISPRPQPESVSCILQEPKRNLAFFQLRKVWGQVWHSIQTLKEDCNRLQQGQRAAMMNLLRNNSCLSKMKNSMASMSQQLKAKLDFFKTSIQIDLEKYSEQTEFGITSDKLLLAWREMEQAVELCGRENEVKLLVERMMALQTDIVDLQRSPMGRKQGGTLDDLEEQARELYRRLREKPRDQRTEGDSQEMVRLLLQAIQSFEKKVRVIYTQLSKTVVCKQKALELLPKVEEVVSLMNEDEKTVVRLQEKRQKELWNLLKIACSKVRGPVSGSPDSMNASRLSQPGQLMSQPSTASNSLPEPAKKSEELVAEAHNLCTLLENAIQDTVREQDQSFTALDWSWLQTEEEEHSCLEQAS
Kind of assay: Inhibition of IKK-beta in human Jurkat cells assessed as reduction in TNFalpha-stimulated IkBalpha degradation preincubated for 60 mins followed by TNFalpha stimulation for 20 mins by immunoblot analysis. The assay is classed as cell-based.

Assay [5] concerns MDA-MB-231. Briefly: Inhibition of constitutively activated canonical NF-kB signaling pathway in human MDA-MB-231 cells assessed as residual activity at 10 uM after 6 hrs by luciferase reporter gene assay relative to control. The assay is classed as cell-based. Summed up:
as §1

For assay [6], the target named is Inhibitor of NF-kappa-B kinase (IKK) (Homo sapiens) (UniProt O14920+O15111+Q9Y6K9). Briefly: Inhibition of IKKbeta/IKKalpha/NEMO complex immunoprecipated from TNFalpha-stimulated human Jurkat cells at 100 uM relative to control.
The species entered for a further assay is Homo sapiens. Briefly: Inhibition of canonical NF-kB signaling pathway in human THP1 cells assessed as reduction in LPS-induced IkBalpha degradation preincubated for 60 mins followed by LPS addition measured after 30 mins by immunoblot analysis. The assay is classed as cell-based. The gist of the method: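 THP-1 cells in RPMI-1640 with 10% FBS. Cells exposed 60 min to compound, then 30 min to LPS 1 µg/mL. Lysates immunoblotted at 20 µg/lane for IκBα and β-actin, with ECL detection. Band signals normalized as % of control; apparent IC50 by non-linear regression; mean ± SD of three independent experiments.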

Chain of Mitogen-activated protein kinase kinase kinase 14 (Q99558 whole entry, looked up): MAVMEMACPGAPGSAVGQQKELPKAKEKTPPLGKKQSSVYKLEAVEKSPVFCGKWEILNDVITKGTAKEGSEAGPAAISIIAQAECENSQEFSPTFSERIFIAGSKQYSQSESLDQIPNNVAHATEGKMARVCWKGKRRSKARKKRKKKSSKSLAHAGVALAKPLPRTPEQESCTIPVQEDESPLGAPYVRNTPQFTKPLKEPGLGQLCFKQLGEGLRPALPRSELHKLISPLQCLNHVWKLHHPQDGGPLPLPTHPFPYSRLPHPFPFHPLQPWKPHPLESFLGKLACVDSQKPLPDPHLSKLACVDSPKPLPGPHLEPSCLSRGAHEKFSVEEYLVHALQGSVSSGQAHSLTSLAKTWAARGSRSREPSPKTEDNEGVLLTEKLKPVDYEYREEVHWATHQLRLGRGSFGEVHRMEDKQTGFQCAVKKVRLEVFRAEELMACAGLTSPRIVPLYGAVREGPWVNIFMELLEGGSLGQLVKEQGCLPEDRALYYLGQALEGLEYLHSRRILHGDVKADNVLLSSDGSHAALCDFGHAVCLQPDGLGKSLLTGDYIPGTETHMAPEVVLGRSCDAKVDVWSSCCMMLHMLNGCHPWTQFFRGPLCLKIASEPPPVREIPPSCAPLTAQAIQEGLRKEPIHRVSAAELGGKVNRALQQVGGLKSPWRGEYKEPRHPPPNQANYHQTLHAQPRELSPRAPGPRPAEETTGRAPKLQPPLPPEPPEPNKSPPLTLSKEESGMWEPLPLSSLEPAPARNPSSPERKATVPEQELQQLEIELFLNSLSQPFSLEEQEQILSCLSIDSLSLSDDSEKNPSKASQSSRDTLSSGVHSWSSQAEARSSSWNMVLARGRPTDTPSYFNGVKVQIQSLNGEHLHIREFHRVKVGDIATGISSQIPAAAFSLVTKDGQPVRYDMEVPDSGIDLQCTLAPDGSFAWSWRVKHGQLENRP

With `O=C(Nc1cc(C(F)(F)F)cc(C(F)(F)F)c1)c1cc(Cl)ccc1O` [IMD-0354], the inhibition in assay [1] came out at 13.8%; in assay [3] it was 30.5%; in assay [6] it was 40%. Also, the figures for the Activity in the assay with MDA-MB-231 [2], with Jurkat and with MDA-MB-231 [5] were 58.3%, 23.5% and 99%, respectively. Further, the IC50 in assay [4] amounted to 218 nM.
Consider `O=C(Nc1cc(C(F)(F)F)cc(C(F)(F)F)c1)c1nsnc1O`, for which the results for the inhibition (in assay [1]; in the assay listed under Homo sapiens; in assay [3]) were 4.34%, “Dose-dependent effect” and 30.2%, respectively. Besides, the Activity with MDA-MB-231 [2] was 63%; with Jurkat it was 15.9%; in the assay with MDA-MB-231 [5] it was 96.1%. In addition, the IC50 in assay [4] came out at 143 nM.
